The source made the active and inactive calls. No cut-off for these calls is given here.
What was measured:
HEK-293T = experiment: Cytotoxicity against human HEK293T cells assessed as reduction in cell viability at 200 uM after 7 hrs by DAPI staining based assay
Summary of the method: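 HEK 293T cells transiently transfected with hIDO1 (plus GFP plasmid), treated at 200 μM test compound with 2% final DMSO for 7 h at 37 °C; DMSO as negative control. Cells then washed in PBS, resuspended in PBS with 1 μg/mL DAPI and analysed immediately by flow cytometry to detect apoptotic cells.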

[1] = molecular target: T1, Indoleamine 2,3-dioxygenase 1 (Homo sapiens, UniProt P14902); experiment: Inhibition of recombinant human IDO1 expressed in Escherichia coli Rosetta (DE3) cells assessed as reduction in kynurenine production using L-tryptophan as substrate incubated for 20 mins by HPLC analysis
Target sequence in this assay (P14902 whole entry): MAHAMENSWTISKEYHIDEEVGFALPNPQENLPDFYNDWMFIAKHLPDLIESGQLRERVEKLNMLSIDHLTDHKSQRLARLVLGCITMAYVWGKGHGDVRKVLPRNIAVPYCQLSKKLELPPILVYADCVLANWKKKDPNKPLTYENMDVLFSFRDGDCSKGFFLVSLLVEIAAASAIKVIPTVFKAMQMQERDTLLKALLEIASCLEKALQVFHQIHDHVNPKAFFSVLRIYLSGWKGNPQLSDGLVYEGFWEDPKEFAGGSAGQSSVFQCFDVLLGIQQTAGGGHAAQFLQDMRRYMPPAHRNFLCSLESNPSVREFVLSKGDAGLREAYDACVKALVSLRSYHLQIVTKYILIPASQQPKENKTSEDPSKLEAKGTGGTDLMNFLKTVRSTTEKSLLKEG

[2] = molecular target: T1, Indoleamine 2,3-dioxygenase 1; experiment: Inhibition of human IDO1 expressed in HEK293T cells assessed as reduction in kynurenine production using L-tryptophan as substrate incubated for 7 hrs by HPLC analysis; format: cell-based
Target sequence in this assay (P14902 whole entry): as above

[3] = molecular target: T1, Indoleamine 2,3-dioxygenase 1; experiment: Inhibition of human IDO1 expressed in HEK293T cells assessed as reduction in kynurenine production at 200 uM using L-tryptophan as substrate incubated for 7 hrs by HPLC analysis; format: cell-based
Summary of the method: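 HEK 293T cells transiently transfected with full-length hIDO1 in pcDNA6/myc-His (with GFP plasmid to check efficiency); 16–18 h later replated in phenol-red-free DMEM with 10% FBS, 1 mM pyruvate, and added 500 μM L-trp. Compound at 200 μM, 2% final DMSO, 7 h at 37 °C; stopped with TCA (4% final). Kynurenine read by p-DMAB absorbance at 480 nm or by HPLC.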
Target sequence in this assay (P14902 whole entry, looked up): as the sequence (P14902 whole entry) above

[4] = molecular target: T1, Indoleamine 2,3-dioxygenase 1; experiment: Inhibition of recombinant human IDO1 expressed in Escherichia coli Rosetta (DE3) cells assessed as reduction in kynurenine production using L-tryptophan as substrate at pH 7.4 incubated for 20 mins by HPLC analysis
Target sequence in this assay (P14902 whole entry): as above

Row | IC50 [1] [µM] | IC50 [2] [µM] | inhibition [3] | IC50 [4] [µM] | SMILES | Activity (HEK-293T)
1 |  |  |  |  | Oc1ccc(Cl)cc1-c1cnc[nH]1 | Non-Toxic
2 | 1200 |  |  |  | Cn1cncc1-c1cc(Cl)ccc1N | Non-Toxic
3 |  |  |  |  | c1ccc(-c2nnn[nH]2)cc1 | Non-Toxic
4 | 33 |  |  |  | Nc1ccccc1-c1c[nH]nn1 | 30%
5 | 0.22 |  |  |  | Nc1ccc(Cl)cc1-c1nnn[nH]1 | Non-Toxic
6 | 31 |  |  |  | Oc1ccccc1-c1nnc[nH]1 | Non-Toxic
7 | 0.6 |  |  |  | Oc1ccc(Cl)cc1-c1nnc[nH]1 | Non-Toxic
8 | 31 |  |  |  | Clc1cccc(-c2nnc[nH]2)c1 | Non-Toxic
9 | 1.5 |  |  |  | Nc1ccc(Cl)cc1-c1cnn[nH]1 | 30%
10 | 12.1 |  |  |  | Nc1ccc(Cl)cc1-c1cnc[nH]1 | Non-Toxic
11 | 0.035 | 0.034 |  |  | Nc1ccc(Cl)cc1-c1nnc[nH]1 | Non-Toxic
12 | 2.3 |  |  |  | Oc1ccccc1-c1c[nH]nn1 | Non-Toxic
13 |  |  |  |  | c1ccc(-c2cnn[nH]2)cc1 | Non-Toxic
14 | 18 |  |  |  | Nc1ccccc1-c1cnc[nH]1 | Non-Toxic
15 |  |  |  |  | c1ccc(-c2c[nH]cn2)cc1 | Non-Toxic
16 | 12.9 |  |  |  | Cn1cncc1-c1cccc(Cl)c1 | Non-Toxic
17 | 41 |  |  |  | Clc1cccc(-n2ccnc2)c1 | Non-Toxic
18 | 2.6 |  |  |  | Clc1cccc(-c2cnc[nH]2)c1 | Non-Toxic
19 | 0.35 |  |  |  | Clc1cccc(-c2c[nH]nn2)c1 | Non-Toxic

Row | IC50 [1] [µM] | IC50 [2] [µM] | inhibition [3] | IC50 [4] [µM] | SMILES | Activity (HEK-293T)
20 | 700 |  |  |  | Oc1ccccc1-c1nnn[nH]1 | Non-Toxic
21 | 100 |  |  |  | Clc1cccc(-c2nnn[nH]2)c1 | Non-Toxic
22 | 88 |  |  |  | Nc1ccc(Cl)cc1-n1ccnc1 | Non-Toxic
23 | 2.1 |  | inactive |  | Oc1ccc(Cl)cc1-n1ccnc1 | Non-Toxic
24 | 16 |  |  |  | Oc1ccccc1-n1ccnc1 | Non-Toxic
25 | 1700 |  |  |  | Cn1cncc1-c1ccccc1N | Non-Toxic
26 | 0.02 |  |  |  | Nc1ccc(Br)cc1-c1nc[nH]n1 | 
27 |  |  |  |  | c1ccc(-n2ccnc2)cc1 | Non-Toxic
28 |  |  |  |  | Oc1ccc(Cl)cc1-c1c[nH]nn1 | Non-Toxic
29 |  |  |  |  | Oc1ccccc1-c1c[nH]cn1 | Non-Toxic
30 | 5.8 |  |  |  | Nc1ccccc1-c1nnn[nH]1 | Non-Toxic
31 |  |  |  |  | Cn1cncc1-c1ccccc1 | Non-Toxic
32 | 16 |  |  |  | Oc1ccc(Cl)cc1-c1nnn[nH]1 | Non-Toxic
33 | 17 |  |  |  | Cn1cncc1-c1cc(Cl)ccc1O | Non-Toxic
34 |  |  |  | 580 | c1ccc(-c2nc[nH]n2)cc1 | Non-Toxic
35 | 1300 |  |  |  | Nc1ccccc1-n1ccnc1 | Non-Toxic
36 | 2 |  |  |  | Nc1ccccc1-c1nnc[nH]1 | Non-Toxic
37 | 38 |  |  |  | Cn1cncc1-c1ccccc1O | Non-Toxic

From ChEMBL document CHEMBL4834395, “Azole-Based Indoleamine 2,3-Dioxygenase 1 (IDO1) Inhibitors” (J Med Chem, 2021)
